High-throughput results (PubChem BioAssay)
Most compounds without a hit are left out; they make up all but 2.1% or so of the library.
DNMT1 inh = blocks human DNA methyltransferase DNMT1 | AID 588458 | actives 0.83% (n = 360,000) | DNMT1 molecular beacon, Hinp1I cleavage, fluorescence | inhibition (reported as % activation of signal), % at 10 µM | P26358; in the data active = inhibition above about 50%
LMPTP block = LMPTP (human) inhibition; P24666; recombinant LMPTP-A, OMFP fluorogenic substrate, fluorescence intensity; inhibition, % at 20 µM; actives 0.22% (n = 360,000);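 active = compounds that cut the enzyme signal by at least half of the control window in the single-dose screen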;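 note: plate controls were DMSO wells with enzyme plus substrate for no effect and substrate without enzyme for full effect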
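Test system – LMPTP-A phosphatase enzyme · Quantity – 0.625 nM LMPTP-A final · Reagent – OMFP substrate, 400 µM final · Dosing – one test concentration per compound, 20 µM, with 3% DMSO overall · Timing – 50 min enzyme reaction at room temperature, protected from light · Detection – fluorescence intensity · Controls – substrate-only low control, DMSO enzyme-plus-substrate high control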
GRK2 aptamer HTS = inhibitors of human GRK2 displacing RNA aptamer | P25098 | bead flow cytometry, FAM-aptamer displacement from GRK2 | inhibition of aptamer binding, % at 10 µM | actives 0.59% (n = 330,000);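 active = inhibition of aptamer binding above 40%, roughly 3 SD of noise, on plates passing a quality check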;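 note: median bead fluorescence of bound FAM aptamer so fluorescent compounds give negative values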
Target sequence (P25098 whole entry, looked up): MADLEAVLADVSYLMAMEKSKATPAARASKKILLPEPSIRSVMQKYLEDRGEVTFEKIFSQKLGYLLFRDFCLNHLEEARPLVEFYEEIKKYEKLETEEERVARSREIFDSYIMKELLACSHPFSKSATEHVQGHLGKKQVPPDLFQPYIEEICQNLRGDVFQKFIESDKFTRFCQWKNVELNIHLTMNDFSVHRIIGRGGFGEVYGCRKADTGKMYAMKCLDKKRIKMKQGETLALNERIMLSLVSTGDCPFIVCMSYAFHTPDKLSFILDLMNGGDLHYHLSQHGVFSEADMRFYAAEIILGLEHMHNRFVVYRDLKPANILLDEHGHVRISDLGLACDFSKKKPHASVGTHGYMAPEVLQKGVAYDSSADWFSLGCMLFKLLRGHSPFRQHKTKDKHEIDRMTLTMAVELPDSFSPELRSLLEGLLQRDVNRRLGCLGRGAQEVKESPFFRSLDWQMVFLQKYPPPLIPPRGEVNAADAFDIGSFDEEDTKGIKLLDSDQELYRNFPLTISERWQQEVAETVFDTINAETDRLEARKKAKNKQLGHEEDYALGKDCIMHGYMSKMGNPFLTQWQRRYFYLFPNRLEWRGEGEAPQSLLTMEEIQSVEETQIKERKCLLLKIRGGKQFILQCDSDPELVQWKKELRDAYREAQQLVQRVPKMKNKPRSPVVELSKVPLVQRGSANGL
STEP inh = STEP (human) phosphatase inhibition. P54829. recombinant STEP, OMFP fluorogenic substrate, fluorescence. actives 0.25% (n = 360,000). AID 588621. inhibition, % at 20 µM;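 active = inhibition at 20 µM, scaled per plate between control wells, above about 37%, limit read from the data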;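 note: 0% = DMSO with enzyme and substrate and 100% = substrate only without enzyme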
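material = STEP tyrosine phosphatase | reagent = fluorogenic phosphatase substrate OMFP at 25 µM final | doses = single compound dose of 20 µM, 1% DMSO final | schedule = 20 min reaction, room temperature, in the dark | measured by = fluorescence, 480/540 nm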
Scp-1 inhibitor = blocks human Scp-1 phosphatase activity | Q9GZU7 | Recombinant Scp1, phosphopeptide, malachite green phosphate absorbance | inhibition, % at 20 µM | actives 0.88% (n = 340,000) | AID 493091;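 active = inhibition above about 50% at 20 µM, limit read from the data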;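 note: plate controls were DMSO wells with enzyme for no effect and wells lacking enzyme for full effect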
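Material: truncated SCP-1 phosphatase (76-261aa) / Buffer or medium: 50 mM Tris acetate pH 5.5, 0.005% Tween-20, 10 mM MgCl2 / Compound dosing: one concentration, 20 µM, with 1.0% DMSO / Incubation: 45 min room-temperature reaction, 5 min colour, 30 min stabiliser / Detection: colorimetric free-phosphate detection, absorbance 630 nm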
SUMO1-SIM PPI = SUMO1-SIM interaction modulation; P63165; SUMO1 binding to a labelled peptide, TR-FRET, 1 h; inhibition, % at 20 µM; actives 0.33% (n = 360,000); AID 602429; in the data active = inhibition above about 37%
Target sequence (P63165 whole entry, looked up): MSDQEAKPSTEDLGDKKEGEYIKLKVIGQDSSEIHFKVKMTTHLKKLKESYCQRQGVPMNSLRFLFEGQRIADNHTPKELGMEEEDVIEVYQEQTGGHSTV
GRK2 inh confirm = confirmation of human GRK2 inhibitors displacing RNA aptamer; aptamer displacement, % at 10 µM; AID 504451; bead-bound GRK2, FAM-aptamer displacement, flow cytometry; actives 4% (n = 2,000); shares compounds with GRK2 aptamer HTS;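 active = aptamer displacement above 40%, near three times the noise of non-fluorescent compounds, on plates passing quality checks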;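 note: negative values mostly reflect intrinsic compound fluorescence rather than true enhancement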
FAM quench CP1 = counter-screen for GRK2 aptamer inhibitors: fluorescent aptamer quenchers | shares compounds with GRK2 aptamer HTS | Carboxyfluorescein RNA aptamer on beads, flow cytometry quenching; hits give low values | fluorescence response (% of DMSO), % at 10 µM | 2,000 tested, under 10 active;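 active = compounds that quench the bead-bound fluorescent RNA probe, cutting fluorescence to under half of the solvent control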;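 note: counterscreen run without GRK2 so only probe quenching by compound is measured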
GRK2 confirm 2 = confirmation of human GRK2 inhibitors binding RNA aptamer site | shares compounds with GRK2 aptamer HTS | bead-bound GRK2, FAM-aptamer displacement, flow cytometry | inhibition of aptamer binding, % at 10 µM | 360 tested, under 10 active | AID 504782;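 active = inhibition of aptamer binding above 40%, about triple the noise seen with nonglowing compounds, on plates passing quality control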;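 note: negative values mostly come from compounds that fluoresce themselves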
FAM quench CP2 = quenches fluorescent RNA aptamer, GRK2 hit artifact | shares compounds with GRK2 aptamer HTS | carboxyfluorescein RNA aptamer beads, flow cytometry quenching; hits give low values | fluorescence response vs DMSO, % at 10 µM | 360 tested, under 10 active;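 active = response vs DMSO under 50%, meaning signal dropped by over half, treated as fluorescence quencher; inconclusive = no clear call, values can overlap the other calls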;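 note: labelled aptamer on streptavidin beads without GRK2 as a quench counter-screen; 100% = bead fluorescence of DMSO wells and lower means quenching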
Numbers without * were called inactive; ? = inconclusive; . = no result shown.

SMILES | DNMT1 inh | LMPTP block | GRK2 aptamer HTS | STEP inh | Scp-1 inhibitor | SUMO1-SIM PPI | GRK2 inh confirm | FAM quench CP1 | others
CCCCCCOc1ccc(N2C(=O)CC(N3CCC(C(=O)OCC)CC3)C2=O)cc1 (centres undefined) | 6 | 0 | 1 | -2 | 3 | -4 | . | .
CC(C)(C)c1ccc(NC(=O)c2ccc3c(c2)S(=O)(=O)c2ccccc2C3=O)cc1 | 15 | 0 | 0 | 2 | -5 | 3 | . | .
Cc1cc2c(c(=O)n1CCN(C)C)C(c1ccc(Cl)cc1)C(C#N)=C(N)O2 (centres undefined) | -4 | 0 | 0 | -1 | -6 | -2 | . | .
COc1cc(NC(=O)C2CCCO2)c(C(=O)O)cc1OC (centres undefined) | -1 | -1 | 38 | -2 | 0 | 4 | 0 | 99
CCCCNC(=O)CN1C(=O)NC2NC(=O)NC21 (centres undefined) | -1 | -1 | 98* | 0 | 22 | 8 | 3 | 97
O=C(c1ccccc1C(=O)N1CCN(c2ccccc2F)CC1)N1CCN(c2ccccc2F)CC1 | -3 | -3 | 77* | -1 | 0 | 0 | 3 | 97
Cc1nc2c(nc1C)C(=O)c1ccccc1C2=O | -8 | 0 | . | -1 | 2 | -38 | . | .
Cc1cc(C)cc(NC(=S)N2CCN(c3ncc(C(F)(F)F)cc3Cl)CC2)c1 | 8 | 1 | 0 | 1 | -11 | 1 | . | .
Cc1ccc(NS(=O)(=O)c2cccc(C(=O)N3CCCCCCC3)c2)cc1 | 4 | 0 | 0 | -1 | 2 | 0 | . | .
O=C(Nc1ccc2c(c1)C(=O)NC2=O)c1cc(Cl)ccc1Cl | -1 | -14 | 0 | -1 | -13 | -130 | . | .
O=[N+]([O-])c1ccc(COc2ccc(CNc3ccccc3)cc2)cc1 | 0 | 1 | 11 | 4 | 0 | -1 | . | .
NC(=S)N1OC[C@@H]2COc3ccc4ccccc4c3[C@@H]21 | -10 | -1 | 65* | 0 | -3 | -3 | 1 | 95
OC(CNC1CCCC1)COc1ccccc1Br (centres undefined) | -2 | -3 | 0 | 0 | -4 | 0 | . | .
CC1(C)CC(Cc2ccc(C(F)(F)F)cn2)N(C(=O)OC(C)(C)C)C1 (centres undefined) | . | 0 | . | . | . | 2 | . | .
CC12CCC3C(CCC4N(CCO)CCC34C)C1CCC2O (centres undefined) | 0 | 1 | 49* | -1 | -4 | -1 | -1 | 106
OC1(c2cccc(C(F)(F)F)c2)CCN(Cc2nnnn2Cc2ccccc2)CC1 | 3 | 1 | 93* | -4 | -6 | 0 | 1 | 94
CCOC(=O)c1oc2c(C)c(O)ccc2c(=O)c1-c1nncn1-c1ccccc1 | 2 | -1 | 75* | -6 | 2 | -13 | -2 | 102
CCn1c(SCC(N)=O)nc2sc3c(c2c1=O)CCCC3 | -2 | 0 | 0 | 0 | -10 | 0 | . | .
O=C(O)/C=C/C(=O)Nc1ccc(Cc2ccc(NC(=O)/C=C/C(=O)O)cc2)cc1 | 8 | 2 | 40 | 1 | 20 | 3 | 1 | 94
Cc1ccccc1CCN(CC(=O)NCc1ccc(F)cc1)C(=O)c1csnn1 | 2 | -1 | 70* | 4 | -5 | 6 | 1 | 99
NC(=O)NC(=O)CC1S/C(=N/N=C2\CSC(=O)N2)NC1=O (centres undefined) | 5 | -2 | 0 | -2 | -7 | 3 | . | .
COC(=O)/C=C1\N/C(=N/c2nc(C)c3cc(OC)ccc3n2)NC1=O | 8 | 3 | 55* | 4 | -2 | 3 | 12 | 97
COc1cc(/C=C2/SC(=O)NC2=O)ccc1OCc1ccccc1 | 6 | -2 | 0 | -4 | 1 | 9 | . | .
COc1ccc(OC)c(S(=O)(=O)N2CCN(c3c(C)cccc3C)CC2)c1 | -4 | 1 | 95* | 3 | -17 | 2 | -1 | 101
O=C(CCCCCN1C(=O)[C@@H]2Cc3ccccc3CN2C1=O)Nc1ccccc1Cl | -2 | 1 | 2 | -3 | 7 | 3 | . | .
SMILES | DNMT1 inh | LMPTP block | GRK2 aptamer HTS | STEP inh | Scp-1 inhibitor | SUMO1-SIM PPI | GRK2 inh confirm | FAM quench CP1 | others
Cc1oc(/C=N/NC(=O)CC2(C)OCCO2)cc1Br | -3 | -2 | 35 | -1 | -3 | -8 | 1 | 99
COc1cccc(NC(=O)C(OC(=O)c2ccccc2NS(=O)(=O)c2cccs2)c2ccccc2)c1 (centres undefined) | -8 | 2 | 100* | -3 | -9 | 1 | -1 | 100
CCS(=O)(=O)C1=NN2C(=N)/C(=C\c3ccc(OC(=O)c4ccco4)c(Br)c3)C(=O)N=C2S1 | . | . | 2 | . | . | . | . | .
COc1cc(CCN(C(=O)c2cccc(S(C)(=O)=O)c2)C(CCc2ccccc2)c2nc3ccccc3[nH]2)cc(OC)c1 (centres undefined) | -14 | 2 | . | 0 | . | -1 | . | .
CCCCC1CC2=C(C(=O)OC(C)(C)O2)C(c2ccc3ccccc3c2)O1 (centres undefined) | -8 | 5 | . | 3 | . | 3 | . | .
CC(C)NC[C@H](O)COc1cccc2ccccc12 | 4 | -1 | 13 | -2 | -11 | -3 | 3 | 96
CCCCC(=O)Nc1ccc(C(=O)NNC(=O)c2ccco2)cc1 | 3 | -1 | 65* | -1 | 2 | 4 | 0 | 93
COc1ccc(/C=C/CN2CCN(CCc3ccccc3)C(CCO)C2)cc1 (centres undefined) | -2 | -1 | 90* | 4 | -15 | -1 | -9 | 100
Cc1cccc(C)c1C(O)c1ncc(-c2cccc3ccccc23)[nH]1 (centres undefined) | -3 | 1 | . | -2 | . | -9 | . | .
COc1ccc(S(=O)(=O)N2CCC3CC2c2cc(N4CCOCC4)ccc23)cc1 (centres undefined) | 7 | 0 | . | -2 | 0 | 2 | . | .
CCOc1cc(C)c(S(=O)(=O)Nc2ccc(Cl)cn2)cc1C | 2 | 0 | 46* | -4 | 8 | 2 | . | . | GRK2 confirm 2=-1;FAM quench CP2=101
Cc1[nH]c2ccccc2c1NC(=O)CN1CCN(c2cccc(C(F)(F)F)c2)CC1 | -2 | 0 | 74* | -1 | 2 | -4 | -4 | 98
